# Experimental data: ChEMBL document CHEMBL1152654, “Development of a highly water-soluble peptide-based human neutrophil elastase inhibitor; AE-3763 for treatment of acute organ injury” (Bioorg Med Chem, 2009)
# Active and inactive are the calls of the source. The rule behind the calls is not given here.
# Assays:
# Hamster [1] = experiment: Inhibition of human neutrophil elastase-induced lung hemorrhage in hamster at 3 mg/kg/hr, iv administered as infusion; type: functional; conditions: Cricetinae
# Procedure, shortened: (§1)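 Hamster lung hemorrhage induced by HNE instillation, with compound delivered by iv infusion over more than 70 min. BALF collected 1 h after HNE and centrifuged; supernatant absorbance at 414 nm used as hemorrhage measure; % inhibition reported.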
# Hamster [2] = experiment: Inhibition of human neutrophil elastase-induced lung hemorrhage in hamster at 10 mg/kg, iv administered as bolus dose; type: functional; conditions: Cricetinae
# Procedure, shortened: (§2)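 Hamster lung hemorrhage induced by HNE instillation; compound given as iv bolus. One hour after HNE, BALF collected and centrifuged; supernatant absorbance at 414 nm taken as hemorrhage; % inhibition reported.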
# Hamster [3] = experiment: Inhibition of human neutrophil elastase-induced lung hemorrhage in hamster at 3 mg/kg, iv administered as bolus dose; type: functional; conditions: Cricetinae; procedure, shortened: as §2
# Hamster [4] = experiment: Inhibition of human neutrophil elastase-induced lung hemorrhage in hamster at 1 mg/kg/hr, iv administered as infusion; type: functional; conditions: Cricetinae; procedure, shortened: as §1
# Hamster [5] = experiment: Inhibition of human neutrophil elastase-induced lung hemorrhage in hamster at 10 mg/kg/hr, iv administered as infusion; type: functional; conditions: Cricetinae; procedure, shortened: as §1
# Hamster [6] = experiment: Inhibition of human neutrophil elastase-induced lung hemorrhage in hamster at 30 mg/kg, iv administered as bolus dose; type: functional; conditions: Cricetinae; procedure, shortened: as §2
# Mus musculus [7] = experiment: Toxicity in mouse assessed as overt effects up to 300 mg/kg, iv; type: organism-based; set-up: dose 300 mg/kg, route intravenous; conditions: in vivo
# Mus musculus [8] = species: Mus musculus; conditions: C3H/HeN, 10 to 100 mg/kg
# Hamster [9] = experiment: Antiinflammatory activity in iv dosed hamster assessed as inhibition of LPS-induced lung edema; type: functional, Cricetinae
# Procedure, shortened: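 Hamsters given LPS intratracheally; jugular-vein infusion started immediately after LPS and continued up to 6 h. Whole-lung wet weight measured at 6 h after LPS and corrected for each animal's body weight.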
# Hamster [10] = experiment: Inhibition of human neutrophil elastase-induced lung hemorrhage in iv dosed hamster administered as bolus dose; type: functional; conditions: Cricetinae; procedure, shortened: as §2
# Hamster [11] = experiment: Inhibition of human neutrophil elastase-induced lung hemorrhage in iv dosed hamster administered as infusion; type: functional, Cricetinae; procedure, shortened: as §1
# [12] = Aqueous solubility in water; type: physicochemical
Structure (SMILES),inhibition in vivo at 3 mg/kg/hr (Hamster [1]),inhibition in vivo at 10 mg/kg (Hamster [2]),inhibition in vivo at 3 mg/kg (Hamster [3]),inhibition in vivo at 1 mg/kg/hr (Hamster [4]),inhibition in vivo at 10 mg/kg/hr (Hamster [5]),other results
CC(C)[C@H](NC(=O)[C@@H]1CCCN1C(=O)[C@@H](NC(=O)CN1CCN(CC(=O)O)CC1)C(C)C)C(=O)c1nc2ccccc2o1,48%,70%,44%,34%,87%,–
CC(C)[C@H](NC(=O)[C@@H]1CCCN1C(=O)[C@@H](NC(=O)CN1CCN(CC(=O)O)C1=O)C(C)C)C(=O)c1nc2ccccc2o1,31%,68%,22%,25%,90%,–
CC(C)[C@H](NC(=O)[C@@H]1CCCN1C(=O)[C@@H](NC(=O)Cn1c(=O)ccn(CC(=O)O)c1=O)C(C)C)C(=O)c1nc2ccccc2o1,–,47%,34%,–,–,inhibition in vivo at 30 mg/kg (Hamster [6]): 94%
CC(C)[C@H](NC(=O)CN1CCN(CC(=O)O)C1=O)C(=O)N1CCC[C@H]1C(=O)N[C@H](C(=O)C(F)(F)F)C(C)C,84%,–,–,45%,97%,Activity (Mus musculus [7]): Non-toxic; inhibition (Mus musculus [8]): Active; MED (Hamster [9]): 3 mg/kg/h; ED50 (Hamster [10]): 1.2 mg/kg; ED50 (Hamster [11]): 0.42 mg/kg/h; solubility [12]: > 1000 mg/mL
COC(=O)C(=O)[C@@H](NC(=O)[C@@H]1CCCN1C(=O)[C@@H](NC(=O)CN1CCN(CC(=O)O)C(=O)C1=O)C(C)C)C(C)C,48%,–,–,–,94%,–
CC(C)[C@H](NC(=O)[C@@H]1CCCN1C(=O)[C@@H](NC(=O)CN1CCC(=O)N(CC(=O)O)C1=O)C(C)C)C(=O)c1nc2ccccc2o1,–,34%,38%,–,–,–
CC(C)[C@H](NC(=O)[C@@H]1CCCN1C(=O)[C@@H](NC(=O)CN1C(=O)CN(CC(=O)O)C1=O)C(C)C)C(=O)c1nc2ccccc2o1,57%,72%,37%,39%,53%,inhibition in vivo at 30 mg/kg (Hamster [6]): 81%
Cc1cn(CC(=O)N[C@H](C(=O)N2CCC[C@H]2C(=O)N[C@H](C(=O)c2nc3ccccc3o2)C(C)C)C(C)C)c(=O)n(CC(=O)O)c1=O,38%,70%,39%,33%,56%,inhibition in vivo at 30 mg/kg (Hamster [6]): 92%
COC(=O)C(=O)[C@@H](NC(=O)[C@@H]1CCCN1C(=O)[C@@H](NC(=O)Cn1ccc(=O)n(CC(=O)O)c1=O)C(C)C)C(C)C,43%,–,–,32%,94%,–
CC(C)[C@H](NC(=O)[C@@H]1CCCN1C(=O)[C@@H](NC(=O)CN1CCN(CC(=O)O)C(=O)C1=O)C(C)C)C(=O)c1nc2ccccc2o1,76%,88%,57%,41%,95%,–
CC(C)[C@H](NC(=O)[C@@H]1CCCN1C(=O)[C@@H](NC(=O)COc1ccc(OCC(=O)O)cc1)C(C)C)C(=O)c1nc2ccccc2o1,–,38%,–,–,–,inhibition in vivo at 30 mg/kg (Hamster [6]): 56%
CC(C)[C@H](NC(=O)[C@@H]1CCCN1C(=O)[C@@H](NC(=O)CN1C(=O)N(CC(=O)O)C(C)(C)C1=O)C(C)C)C(=O)c1nc2ccccc2o1,–,59%,20%,–,–,–
CC(C)[C@H](NC(=O)[C@@H]1CCCN1C(=O)[C@@H](NC(=O)CN1C(=O)N(CC(=O)O)C(=O)C1(C)C)C(C)C)C(=O)c1nc2ccccc2o1,–,42%,40%,–,–,–
CC(C)[C@H](NC(=O)[C@@H]1CCCN1C(=O)[C@@H](NC(=O)CN1CCN(CC(=O)O)C(=O)C1=O)C(C)C)C(=O)C(=O)NCc1ccccc1,47%,–,–,31%,89%,–
CC(C)[C@H](NC(=O)Cn1ccc(=O)n(CC(=O)O)c1=O)C(=O)N1CCC[C@H]1C(=O)N[C@H](C(=O)C(F)(F)F)C(C)C (mixture of isomers),7.6%,–,–,-1.2%,79%,–
CC(C)[C@H](NC(=O)[C@@H]1CCCN1C(=O)[C@@H](NC(=O)Cn1ccc(=O)n(CC(=O)O)c1=O)C(C)C)C(=O)C(=O)NCc1ccccc1,78%,–,–,32%,90%,–
Cc1nn(CC(=O)N[C@H](C(=O)N2CCC[C@H]2C(=O)N[C@H](C(=O)c2nc3ccccc3o2)C(C)C)C(C)C)c(=O)n(CC(=O)O)c1=O,–,48%,–,–,–,–
CC(C)[C@H](NC(=O)[C@@H]1CCCN1C(=O)[C@@H](NC(=O)CN1CC(=O)N(CC(=O)O)CC1=O)C(C)C)C(=O)c1nc2ccccc2o1,73%,67%,20%,55%,90%,–
CC(C)[C@H](NC(=O)[C@@H]1CCCN1C(=O)[C@@H](NC(=O)CN1CC(=O)N(CC(=O)O)C1=O)C(C)C)C(=O)c1nc2ccccc2o1,44%,67%,32%,-7%,78%,inhibition in vivo at 30 mg/kg (Hamster [6]): 91%
CC(C)[C@H](NC(=O)[C@@H]1CCCN1C(=O)[C@@H](NC(=O)Cn1ccc(=O)n(CC(=O)O)c1=O)C(C)C)C(=O)c1nc2ccccc2o1,62%,66%,24%,50%,93%,inhibition in vivo at 30 mg/kg (Hamster [6]): 97%
CC(C)[C@H](NC(=O)[C@@H]1CCCN1C(=O)[C@@H](NC(=O)Cn1ncc(=O)n(CC(=O)O)c1=O)C(C)C)C(=O)c1nc2ccccc2o1,–,33%,14%,–,–,–
